Results from ChEMBL document CHEMBL1770105, “Discovery and evaluation of pyrazolo[1,5-a]pyrimidines as neuropeptide Y1 receptor antagonists” (Bioorg Med Chem Lett, 2011).

How the values were obtained:
[1] = target: T1, Neuropeptide Y receptor type 1 (Homo sapiens, UniProt P25929); assay: Displacement of [125I]-PYY from human recombinant NPY Y1 receptor overexpressed in membrane of Sf9 cells
T1 sequence (P25929 whole entry): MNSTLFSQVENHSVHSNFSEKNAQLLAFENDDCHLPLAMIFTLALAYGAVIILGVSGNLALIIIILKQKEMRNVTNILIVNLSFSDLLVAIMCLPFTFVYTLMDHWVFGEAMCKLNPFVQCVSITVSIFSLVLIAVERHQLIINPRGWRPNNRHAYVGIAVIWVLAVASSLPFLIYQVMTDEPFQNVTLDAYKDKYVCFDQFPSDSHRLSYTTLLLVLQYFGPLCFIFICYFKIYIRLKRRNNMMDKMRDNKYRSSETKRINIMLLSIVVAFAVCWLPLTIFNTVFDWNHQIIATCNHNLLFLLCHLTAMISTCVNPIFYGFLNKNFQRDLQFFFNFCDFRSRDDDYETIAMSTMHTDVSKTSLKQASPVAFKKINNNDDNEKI
Method in brief: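 Human Y1 receptor: 125I-PYY displacement on Sf9 membranes overexpressing recombinant hY1R. Ki values are single determinations run in triplicate.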

[2] = Ratio of fraction unbound drug level in brain to plasma in Mdr1a/1b knockout mouse to FVB mouse at 5 mg.kg, sc after 0.5 hrs; format: ADME, organism-based
Method in brief: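 Brain and plasma levels measured in Mdr1a/1b knockout and wild-type FVB mice 0.5 h after a 5 mg/kg sc dose. Brain/plasma ratios calculated from unbound fractions, measured by equilibrium dialysis of brain homogenate and plasma. Result expressed as knockout B/P over FVB B/P.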

[3] = target: T2, Corticotropin-releasing factor receptor 1 (Homo sapiens, UniProt P34998); assay: Binding affinity to CRHR
T2 sequence (P34998 whole entry): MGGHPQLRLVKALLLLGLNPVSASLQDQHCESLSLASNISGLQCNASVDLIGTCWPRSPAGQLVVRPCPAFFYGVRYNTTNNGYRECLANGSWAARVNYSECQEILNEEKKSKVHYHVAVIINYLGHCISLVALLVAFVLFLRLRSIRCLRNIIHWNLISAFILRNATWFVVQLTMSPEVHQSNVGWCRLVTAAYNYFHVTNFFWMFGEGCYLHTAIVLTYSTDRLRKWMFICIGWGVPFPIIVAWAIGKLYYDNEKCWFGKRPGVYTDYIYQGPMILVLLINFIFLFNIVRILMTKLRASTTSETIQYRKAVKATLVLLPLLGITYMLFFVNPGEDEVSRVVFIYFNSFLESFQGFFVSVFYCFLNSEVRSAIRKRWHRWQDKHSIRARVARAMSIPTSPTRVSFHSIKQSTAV

[4] = Selectivity ratio of NPY Y1 receptor over CRHR

Row | Structure (SMILES) | Ki [1] | Knockout-to-FVB ratio of unbound brain/plasma ratio [2] | Ki [3] | Ratio [4]
1 | COc1cc(Cl)c(-c2c(C)nn3c(NCC(C)(C)NC4CCOCC4)cc(C)nc23)c(Cl)c1 | 141 nM | 4 |  | 
2 | COc1cc(Cl)c(-c2c(C)nn3c(NCCNCCF)cc(C)nc23)c(Cl)c1 | 22 nM | 4 |  | 
3 | COc1cc(Cl)c(-c2c(C)nn3c(NCCNC4CCCCC4F)cc(C)nc23)c(Cl)c1 (mixture of isomers) | 5 nM | 8 |  | 
4 | COc1ccc(CCNCCNc2cc(C)nc3c(-c4c(C)cc(C)cc4C)c(C)nn23)cc1 | 29 nM |  |  | 
5 | Cc1cc(C)c(-c2c(C)nn3c(NCCN)cc(C)nc23)c(C)c1 | 2300 nM |  | > 10000 nM | 
6 | CCN(CCN)c1nc(C)nc2c1c1ccccc1n2-c1c(C)cc(C)cc1C |  |  | 4470 nM | 29
7 | Cc1cc(NCCNC2CCOCC2)n2nc(C)c(-c3c(Cl)cccc3Cl)c2n1 | 7 nM |  |  | 
